First the molecules themselves.
B1: NELF-E aptamer (parent)
chain: CCCAACGACUGCCGAGCGAGAUUACGCUUGAGCGCCCCACUGAGGAUGCCCACGGGCGAUUGGGGCACGG

In general, Kd refers to a measure of binding affinity in units of concentration.

In the data set the parent is B1. Put plainly: HiTS-RAP. To be noted: with NELF-E (Drosophila). The procedure, abridged: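 Kd came from weighted Hill fits to the first binding curve, with intensities normalised to sequencing intensity and averaged per sequence, keeping only fits whose variance was below 1,000,000. That curve was imaged on an Illumina GAIIx flowcell, where sequenced aptamer DNA templates with a T7 promoter and ter site had been transcribed in situ by T7 RNA polymerase and halted by GST-Tus (30 minutes, 37°C). Before each image, clusters equilibrated for 30 minutes at room temperature with NELF-E-mOrange at 0.064 to 1000 nM in HEPES binding buffer.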
Take CCCAACGACAGCCGAGCGAGAUUACGCUUGAGCGCCCCACUGAGGAUGCCCACGGGCGAUUGGGGCGCGG [U10A A67G]: the Kd is 4.3 nM.
For CCCAACGACAGCCGAGCGAGAUUACGCUUGAGCGCCCCACUGAGGAUGCCCACGGGCGAUUGGGGCUCGG [U10A A67U], the Kd was determined as 9.22 nM.
For CCCAACGAUUUCCGAGCGAGAUUACGCUUGAGCGCCCCACUGAGGAUGCCCACGGGCGAUUGGGGCACGG [C9U G11U], the Kd was found to be 5.56 nM.
For CCCAACGACAGCCGAGCGGGAUUACGCUUGAGCGCCCCACUGAGGAUGCCCACGGGCGAUUGGGGCACGG [U10A A19G], the Kd stood at 6.65 nM.
For CCCAACGACAGCCGAGCGAGAUCACGCUUGAGCGCCCCACUGAGGAUGCCCACGGGCGAUUGGGGCACGG [U10A U23C], the Kd was determined as 5.46 nM.
CCCAACGACAGCCGAGCGAGAUGACGCUUGAGCGCCCCACUGAGGAUGCCCACGGGCGAUUGGGGCACGG [U10A U23G]: the Kd is 5.54 nM.
For CCCAACGAUUGCCGAUCGAGAUUACGCUUGAGCGCCCCACUGAGGAUGCCCACGGGCGAUUGGGGCACGG [C9U G16U], the Kd was determined as 7.34 nM.
Regarding CCCAACGAUUGCCGAGCGAGAGUACGCUUGAGCGCCCCACUGAGGAUGCCCACGGGCGAUUGGGGCACGG [C9U U22G], the dissociation constant Kd came to 5.55 nM.
Under CCCAACGACAGCCGAGCGAGAUUACGCUUGAGCGCCCCGCUGAGGAUGCCCACGGGCGAUUGGGGCACGG [U10A A39G] stands 11.6 nM; under CCCAACGACCGCCGAGCGAGAUUGCGCUUGAGCGCCCCACUGAGGAUGCCCACGGGCGAUUGGGGCACGG [U10C A24G], 5.38 nM.
With CCCAACGACAGCCGAGCGAGAUUACGCUGGAGCGCCCCACUGAGGAUGCCCACGGGCGAUUGGGGCACGG [U10A U29G], the Kd came out at 5.61 nM.
Under CCCAACGACAGCCGAGCGAGAUUACGCUCGAGCGCCCCACUGAGGAUGCCCACGGGCGAUUGGGGCACGG [U10A U29C] stands 5.24 nM.
With CCCAACGAUGGCCGAGCGAGAUUACGCUUGAGCGCCCCACUGAGGAUGCCCACGGGCGAUUGGGGCACGG [C9U U10G], the Kd is 5.19 nM.
Turning to CCCAACGACCGCCGAGCGGGAUUACGCUUGAGCGCCCCACUGAGGAUGCCCACGGGCGAUUGGGGCACGG [U10C A19G], the Kd amounted to 4.87 nM.
In the case of CCCAACGAUUGCCGAGGGAGAUUACGCUUGAGCGCCCCACUGAGGAUGCCCACGGGCGAUUGGGGCACGG [C9U C17G], the Kd was 6.19 nM.
For the variant CCCAACGAUUGCCGAGCGAUAUUACGCUUGAGCGCCCCACUGAGGAUGCCCACGGGCGAUUGGGGCACGG [C9U G20U], the Kd was 7.82 nM.
For the variant CCCAACGAUUGCCGAGCGAGAUUACGCUUGAGCGCCCCACUGAGGAUGCCCACGGGCGAUUGGGUCACGG [C9U G65U], the Kd was determined as 6.78 nM.
Turning to CCCAACGACCGCCGAGCGAGAUUACGCUUGAGCGCCCCACUGAGGAUGCCCACGGGCGAUUGGGGCACGG [U10C], the Kd amounted to 4.6 nM.
The same measure for CCCAACGACAGCCGAGCGAGAUUACGCUUGAGCGCCCCACUGAGGAUGCCCACGGGCGAUUGGGGCACGG [U10A]: 4.9 nM; for CCCAACGACAGCCGGGCGAGAUUACGCUUGAGCGCCCCACUGAGGAUGCCCACGGGCGAUUGGGGCACGG [U10A A15G]: 3.62 nM.
For CCCAACGACAGCCAAGCGAGAUUACGCUUGAGCGCCCCACUGAGGAUGCCCACGGGCGAUUGGGGCACGG [U10A G14A], the Kd was 7.05 nM.
With CCCAACGACAGCCUAGCGAGAUUACGCUUGAGCGCCCCACUGAGGAUGCCCACGGGCGAUUGGGGCACGG [U10A G14U], the Kd was found to be 6.38 nM.
In the case of CCCAACGACAUCCGAGCGAGAUUACGCUUGAGCGCCCCACUGAGGAUGCCCACGGGCGAUUGGGGCACGG [U10A G11U], the Kd was 7.2 nM.
With CCCAACGACAGCCGAGCGAGAUUACGCUUGUGCGCCCCACUGAGGAUGCCCACGGGCGAUUGGGGCACGG [U10A A31U], the Kd came out at 5.78 nM.
For the variant CCCAACGACAGCCGAGCGAGAUUACGCUUGGGCGCCCCACUGAGGAUGCCCACGGGCGAUUGGGGCACGG [U10A A31G], the Kd is 9.84 nM.
In the case of CCCAACGAUUGCCGAGCGAGAUGACGCUUGAGCGCCCCACUGAGGAUGCCCACGGGCGAUUGGGGCACGG [C9U U23G], the Kd is 5.63 nM.
In the case of CCCAACGACAGCCGAGCGAGAUUGCGCUUGAGCGCCCCACUGAGGAUGCCCACGGGCGAUUGGGGCACGG [U10A A24G], the Kd was determined as 5.63 nM.
In the case of CCCAACGACAGCCGAGCGAGAUUACGCUUGAGCGCCCCACUGAGGAUGCCCACGGGCGAUAGGGGCACGG [U10A U61A], the Kd was determined as 26 nM.
On to CCCAACGACAGCCGAGCGAGAUUACGCUUGAGCGCCCCACUGAGGAUGCCCACGGGUGAUUGGGGCACGG [U10A C57U], for which the equilibrium dissociation constant (Kd) was 5.96 nM.
As to CCCAACGACAGGCGAGCGAGAUUACGCUUGAGCGCCCCACUGAGGAUGCCCACGGGCGAUUGGGGCACGG [U10A C12G], the Kd turned out to be 6.47 nM.
On to CCCAACGACAGCCGAGCGAGAUUACGCUUGAGCGCCCCACUGAGGAUGCCCAUGGGCGAUUGGGGCACGG [U10A C53U], for which the equilibrium dissociation constant (Kd) was 5.03 nM.
CCCAACGACAGCCGAGCGAGAGUACGCUUGAGCGCCCCACUGAGGAUGCCCACGGGCGAUUGGGGCACGG [U10A U22G]: the Kd was 5.49 nM.
Consider CCCAACGAUUGCCGAGCGAGAUUACGCUUGAGCGCCCCACGGAGGAUGCCCACGGGCGAUUGGGGCACGG [C9U U41G], for which the Kd amounted to 5.98 nM.
Regarding CCCAACGACAGCGGAGCGAGAUUACGCUUGAGCGCCCCACUGAGGAUGCCCACGGGCGAUUGGGGCACGG [U10A C13G], the dissociation constant (Kd) was 5.83 nM.
For CCCAACGAUUGCCGAGCGAGAUUACGCUGGAGCGCCCCACUGAGGAUGCCCACGGGCGAUUGGGGCACGG [C9U U29G], the Kd was 5.3 nM.
Turning to CCCAACGAUUGCCUAGCGAGAUUACGCUUGAGCGCCCCACUGAGGAUGCCCACGGGCGAUUGGGGCACGG [C9U G14U], the Kd came out at 6.79 nM.
For CCCAACGAUUGCCAAGCGAGAUUACGCUUGAGCGCCCCACUGAGGAUGCCCACGGGCGAUUGGGGCACGG [C9U G14A], the Kd was found to be 6.66 nM.
For the variant CCCAACGACAGCCGAUCGAGAUUACGCUUGAGCGCCCCACUGAGGAUGCCCACGGGCGAUUGGGGCACGG [U10A G16U], the Kd stood at 5.86 nM.
Take CCCAACGACAGCCGAGCGAGAUUACACUUGAGCGCCCCACUGAGGAUGCCCACGGGCGAUUGGGGCACGG [U10A G26A]: the Kd turned out to be 5.22 nM.

These data come from the RNAGym collection of RNA variant scans (doi:10.1038/nmeth.2970).
